Measured values reported in ChEMBL document CHEMBL1777748 (Bioorg Med Chem Lett, 2011).
Active and inactive are the calls of the source. The calls are words filed in the database; no cut-off is given here.

What was measured:
[1] = molecular target: T1, Prostaglandin D2 receptor 2 (Homo sapiens, UniProt Q9Y5Y4); assay: Displacement of [3H]-PGD2 from CRTh2 receptor by scintillation proximity assay
T1 sequence (Q9Y5Y4 whole entry): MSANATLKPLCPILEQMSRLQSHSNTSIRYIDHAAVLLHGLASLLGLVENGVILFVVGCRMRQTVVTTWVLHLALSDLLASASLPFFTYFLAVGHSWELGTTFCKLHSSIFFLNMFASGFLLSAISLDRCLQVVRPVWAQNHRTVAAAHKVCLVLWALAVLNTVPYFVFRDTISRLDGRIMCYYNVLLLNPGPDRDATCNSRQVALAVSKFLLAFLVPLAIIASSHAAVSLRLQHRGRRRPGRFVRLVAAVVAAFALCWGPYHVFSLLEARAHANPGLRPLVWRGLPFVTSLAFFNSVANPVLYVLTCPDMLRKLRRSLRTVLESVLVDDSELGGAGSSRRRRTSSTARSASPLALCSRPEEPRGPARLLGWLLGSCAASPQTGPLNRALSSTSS

[2] = Intrinsic clearance in rat hepatocytes assessed per 1 x 10^6 cells
[3] = Intrinsic clearance in human liver microsomes
[4] = molecular target: T1, Prostaglandin D2 receptor 2; assay: Antagonist activity at human CRTh2 receptor expressed in CHO cells assessed as inhibition of PGD2-induced calcium flux in presence of 1% bovine serum albumin; type: functional, cell-based
[5] = Half life in iv dosed rat; details: in vivo
[6] = Oral bioavailability in rat; type: ADME, organism-based; details: in vivo
[7] = molecular target: T2, Prostaglandin D2 receptor 2 (Homo sapiens) (UniProt Q9Y5Y4); assay: Partial agonist activity at human CRTh2 receptor expressed in HEK cells assessed as stimulation of calcium flux; type: functional, cell-based; details: HEK293
T2 sequence (whole entry): T1 sequence (Q9Y5Y4 whole entry)

[8] = molecular target: T1, Prostaglandin D2 receptor 2; assay: Antagonist activity at human CRTh2 receptor expressed in HEK cells assessed as inhibition of PGD2-induced calcium flux; type: functional, cell-based, HEK293
Outline: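 PGD2-driven Ca2+ flux in HEK cells transfected with human CRTh2, read as antagonism of the response.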

[9] = Lipophilicity, log D of the compound at pH 7.4; details: buffer
[10] = Aqueous solubility of the compound in buffer at pH 7.4; type: physicochemical
[11] = molecular target: T2, Prostaglandin D2 receptor 2 (Homo sapiens); assay: Displacement of [3H]-PGD2 from CRTh2 receptor at 10 uM by scintillation proximity assay
Outline: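 Scintillation proximity binding with [3H]-PGD2 as radioligand; reported values are means of more than 2 measurements.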

Cytochrome P450 1A2 = molecular target: T3, Cytochrome P450 1A2 (Homo sapiens, UniProt P05177); assay: Inhibition of CYP1A2; type: ADME
T3 sequence (P05177 whole entry): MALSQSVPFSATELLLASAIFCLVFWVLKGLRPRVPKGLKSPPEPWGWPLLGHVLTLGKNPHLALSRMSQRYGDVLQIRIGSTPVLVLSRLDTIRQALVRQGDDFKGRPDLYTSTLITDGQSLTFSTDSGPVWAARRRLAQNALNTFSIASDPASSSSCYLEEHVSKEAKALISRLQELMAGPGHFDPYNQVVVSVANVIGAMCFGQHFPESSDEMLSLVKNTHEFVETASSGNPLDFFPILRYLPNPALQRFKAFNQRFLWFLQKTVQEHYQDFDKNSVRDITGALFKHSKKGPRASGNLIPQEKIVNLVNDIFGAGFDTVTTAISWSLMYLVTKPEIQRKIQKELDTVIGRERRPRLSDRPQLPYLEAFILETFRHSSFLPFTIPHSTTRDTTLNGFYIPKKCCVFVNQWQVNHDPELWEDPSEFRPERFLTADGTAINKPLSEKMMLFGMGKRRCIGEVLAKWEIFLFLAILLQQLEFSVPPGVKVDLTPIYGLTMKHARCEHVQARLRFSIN

Cytochrome P450 3A4 = Cytochrome P450 3A4 (Homo sapiens, UniProt P08684); assay: Inhibition of CYP3A4; type: ADME
Cytochrome P450 2C9 = Cytochrome P450 2C9 (Homo sapiens, UniProt P11712); assay: Inhibition of CYP2C9; type: ADME
Cytochrome P450 2C19 = Cytochrome P450 2C19 (Homo sapiens, UniProt P33261); assay: Inhibition of CYP2C19; type: ADME
Cytochrome P450 2D6 = Cytochrome P450 2D6 (Homo sapiens, UniProt P10635); assay: Inhibition of CYP2D6; type: ADME
[12] = molecular target: T4, Prostaglandin D2 receptor 2 (Mus musculus, UniProt Q9Z2J6); assay: Binding affinity to mouse CRTh2 receptor
T4 sequence (Q9Z2J6 whole entry): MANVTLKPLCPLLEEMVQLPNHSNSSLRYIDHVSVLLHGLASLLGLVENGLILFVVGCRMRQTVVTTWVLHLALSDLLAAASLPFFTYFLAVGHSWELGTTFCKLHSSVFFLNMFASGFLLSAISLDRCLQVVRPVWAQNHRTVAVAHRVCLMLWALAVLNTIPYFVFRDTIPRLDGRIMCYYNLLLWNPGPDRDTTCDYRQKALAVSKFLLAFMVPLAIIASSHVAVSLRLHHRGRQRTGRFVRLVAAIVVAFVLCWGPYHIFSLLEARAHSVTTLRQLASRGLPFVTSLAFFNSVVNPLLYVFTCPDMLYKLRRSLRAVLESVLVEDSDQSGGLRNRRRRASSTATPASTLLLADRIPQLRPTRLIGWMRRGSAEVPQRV

[13] = molecular target: T5, Prostaglandin D2 receptor 2 (Rattus norvegicus, UniProt Q6XKD3); assay: Binding affinity to rat CRTh2 receptor
T5 sequence (Q6XKD3 whole entry): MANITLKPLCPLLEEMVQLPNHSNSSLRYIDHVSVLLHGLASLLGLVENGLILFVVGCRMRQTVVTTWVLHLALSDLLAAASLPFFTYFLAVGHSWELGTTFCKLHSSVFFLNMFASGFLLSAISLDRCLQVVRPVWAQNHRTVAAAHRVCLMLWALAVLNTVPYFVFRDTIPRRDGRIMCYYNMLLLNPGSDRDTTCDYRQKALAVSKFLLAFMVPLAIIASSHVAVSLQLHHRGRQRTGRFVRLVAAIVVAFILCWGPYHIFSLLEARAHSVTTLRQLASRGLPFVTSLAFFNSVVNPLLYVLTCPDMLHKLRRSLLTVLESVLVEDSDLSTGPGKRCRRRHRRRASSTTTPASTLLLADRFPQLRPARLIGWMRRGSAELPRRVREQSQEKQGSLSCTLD

[14] = molecular target: T6, Chemoattractant receptor-homologous molecule expressed on Th2 cells (Cavia porcellus, UniProt Q56D28); assay: Binding affinity to guinea pig CRTh2 receptor
T6 sequence (Q56D28 whole entry): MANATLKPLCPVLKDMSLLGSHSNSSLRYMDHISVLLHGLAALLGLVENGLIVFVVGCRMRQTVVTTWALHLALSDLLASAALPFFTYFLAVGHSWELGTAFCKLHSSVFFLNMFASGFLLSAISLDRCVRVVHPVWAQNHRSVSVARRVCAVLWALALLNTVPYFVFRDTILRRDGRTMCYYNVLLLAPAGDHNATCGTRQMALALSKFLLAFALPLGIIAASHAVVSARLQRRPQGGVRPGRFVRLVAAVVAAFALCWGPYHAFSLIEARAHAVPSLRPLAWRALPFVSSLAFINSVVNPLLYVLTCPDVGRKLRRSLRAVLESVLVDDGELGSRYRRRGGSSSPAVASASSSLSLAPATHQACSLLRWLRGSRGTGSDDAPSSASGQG

[15] = Oral bioavailability in dog; type: ADME, organism-based, Canis lupus familiaris; details: in vivo
Mus musculus = organism: Mus musculus; assay: Protection against 11 days tobacco smoke-induced mucosal damage in mouse lung assessed as inhibition of inflammatory cells accumulation; type: functional, organism-based
[16] = Fraction unbound in human plasma; type: ADME, cell-free
[17] = Fraction unbound in rat plasma; type: ADME, cell-free
[18] = Fraction unbound in dog plasma; type: ADME, cell-free, Canis lupus familiaris
[19] = Fraction unbound in cynomolgus monkey plasma; type: ADME, cell-free, Macaca fascicularis
[20] = molecular target: T2, Prostaglandin D2 receptor 2 (Homo sapiens); details: HEK293, 10 uM

Cytochrome P450 2D6, sequence (P10635 whole entry): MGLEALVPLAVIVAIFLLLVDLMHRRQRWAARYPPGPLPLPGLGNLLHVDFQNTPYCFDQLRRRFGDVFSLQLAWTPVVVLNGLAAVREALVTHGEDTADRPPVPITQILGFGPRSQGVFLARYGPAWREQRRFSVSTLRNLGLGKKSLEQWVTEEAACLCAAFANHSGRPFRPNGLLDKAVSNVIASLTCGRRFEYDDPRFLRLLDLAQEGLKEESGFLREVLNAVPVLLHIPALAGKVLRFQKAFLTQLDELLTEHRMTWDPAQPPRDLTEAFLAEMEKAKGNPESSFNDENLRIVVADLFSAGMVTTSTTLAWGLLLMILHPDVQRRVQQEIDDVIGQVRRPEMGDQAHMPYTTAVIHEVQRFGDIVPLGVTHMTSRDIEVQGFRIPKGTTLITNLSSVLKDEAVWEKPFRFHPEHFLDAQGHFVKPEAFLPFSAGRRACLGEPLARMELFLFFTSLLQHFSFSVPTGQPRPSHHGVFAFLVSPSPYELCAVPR
Cytochrome P450 2C9, sequence (P11712 whole entry): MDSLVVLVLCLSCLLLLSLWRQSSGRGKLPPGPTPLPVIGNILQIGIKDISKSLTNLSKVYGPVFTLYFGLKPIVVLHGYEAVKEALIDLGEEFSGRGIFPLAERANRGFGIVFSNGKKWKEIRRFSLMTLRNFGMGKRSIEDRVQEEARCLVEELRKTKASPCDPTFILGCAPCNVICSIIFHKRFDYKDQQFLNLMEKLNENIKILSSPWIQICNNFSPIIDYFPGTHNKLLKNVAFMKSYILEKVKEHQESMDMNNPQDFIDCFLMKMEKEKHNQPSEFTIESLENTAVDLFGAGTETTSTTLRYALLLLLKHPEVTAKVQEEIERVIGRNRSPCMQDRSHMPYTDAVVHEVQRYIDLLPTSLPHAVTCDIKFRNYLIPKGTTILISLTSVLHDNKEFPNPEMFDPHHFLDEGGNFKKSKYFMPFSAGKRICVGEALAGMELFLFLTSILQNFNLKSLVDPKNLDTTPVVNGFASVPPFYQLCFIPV
Cytochrome P450 2C19, sequence (P33261 whole entry): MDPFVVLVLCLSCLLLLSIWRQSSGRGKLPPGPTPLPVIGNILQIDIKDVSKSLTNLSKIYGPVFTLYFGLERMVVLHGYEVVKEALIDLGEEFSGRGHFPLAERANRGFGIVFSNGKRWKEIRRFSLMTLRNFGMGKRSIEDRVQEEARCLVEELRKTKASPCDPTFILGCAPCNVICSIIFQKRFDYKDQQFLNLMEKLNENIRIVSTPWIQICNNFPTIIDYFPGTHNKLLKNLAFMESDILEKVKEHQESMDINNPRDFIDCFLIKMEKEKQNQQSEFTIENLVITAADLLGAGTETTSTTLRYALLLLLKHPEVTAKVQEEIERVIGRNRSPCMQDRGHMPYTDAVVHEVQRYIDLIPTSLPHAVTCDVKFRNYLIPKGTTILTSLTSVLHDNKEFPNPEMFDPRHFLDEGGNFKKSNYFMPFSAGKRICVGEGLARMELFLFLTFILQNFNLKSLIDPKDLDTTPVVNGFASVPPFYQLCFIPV
Cytochrome P450 3A4, sequence (P08684 whole entry): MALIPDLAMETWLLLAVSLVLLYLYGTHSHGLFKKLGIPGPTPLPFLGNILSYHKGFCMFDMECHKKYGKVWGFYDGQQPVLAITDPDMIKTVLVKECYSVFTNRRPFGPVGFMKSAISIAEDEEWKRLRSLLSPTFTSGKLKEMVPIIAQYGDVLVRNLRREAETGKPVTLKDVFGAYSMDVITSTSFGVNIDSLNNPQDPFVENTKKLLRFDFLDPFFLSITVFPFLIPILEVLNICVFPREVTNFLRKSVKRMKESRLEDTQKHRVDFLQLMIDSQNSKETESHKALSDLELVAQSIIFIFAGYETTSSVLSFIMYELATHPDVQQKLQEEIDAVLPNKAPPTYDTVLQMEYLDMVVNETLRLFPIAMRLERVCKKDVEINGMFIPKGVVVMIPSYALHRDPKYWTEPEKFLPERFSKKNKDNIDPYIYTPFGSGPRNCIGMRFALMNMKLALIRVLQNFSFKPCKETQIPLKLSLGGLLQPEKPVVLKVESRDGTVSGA

SMILES	IC50 [1]	hepatocyte CLint [2]	microsomal CLint ([3]; liver microsomes)	other results
CS(=O)(=O)c1ccc(-c2cc(C(F)(F)F)ccc2OCC(=O)O)cc1	0.036 µM	< 3 µL/min/1e6 cells	< 3 µL/min/mg	Activity [7]: Active
O=C(O)COc1ccc(-c2nccs2)cc1-c1ccccc1	1.78 µM	–	–	IC50 [8]: 0.501 µM
CS(=O)(=O)c1ccc(OCC(=O)O)c(-c2ccccc2)c1	0.541 µM	6 µL/min/1e6 cells	< 3 µL/min/mg	Activity [7]: Active
O=C(O)COc1ccc(C(F)(F)F)cc1-c1ccccc1	0.045 µM	3 µL/min/1e6 cells	< 3 µL/min/mg	solubility [10]: > 80 µM
CCS(=O)(=O)c1ccc(-c2cc(C(F)(F)F)ccc2OCC(N)=O)c(C)c1	5.65 µM	29 µL/min/1e6 cells	< 3 µL/min/mg	logD [9]: 2.8
O=C(O)COc1ccccc1-c1ccccc1	–	–	–	inhibition [11]: 41%
CCN(CC)S(=O)(=O)c1ccc(-c2cc(C(F)(F)F)ccc2OCC(=O)O)cc1	0.0013 µM	18 µL/min/1e6 cells	9 µL/min/mg	logD [9]: 0.7
CCS(=O)(=O)c1ccc(-c2cc(C(F)(F)F)ccc2OCC(=O)O)c(C)c1	0.0009 µM	–	–	IC50 [4]: 0.029 µM; bioavailability [6]: 42%; IC50 (Cytochrome P450 1A2): > 50 µM; IC50 (Cytochrome P450 3A4): > 50 µM; IC50 (Cytochrome P450 2C9): > 50 µM; IC50 (Cytochrome P450 2C19): > 50 µM; IC50 (Cytochrome P450 2D6): > 50 µM; IC50 [12]: 0.001 µM; IC50 [13]: 0.0013 µM; IC50 [14]: 0.063 µM; bioavailability [15]: 46%; Activity (Mus musculus): Active; fraction unbound [16]: 0.046; fraction unbound [17]: 0.056; fraction unbound [18]: 0.03; fraction unbound [19]: 0.026
COc1ccc(-c2cc(C(F)(F)F)ccc2OCC(=O)O)cc1	0.251 µM	47 µL/min/1e6 cells	12 µL/min/mg	logD [9]: 0.3

The next lines start with results.

IC50 [1]	hepatocyte CLint [2]	microsomal CLint ([3]; liver microsomes)	SMILES	other results
0.0017 µM	5 µL/min/1e6 cells	–	N#Cc1cccc(-c2cc(Cl)ccc2OCC(=O)O)c1	microsomal CLint ([3]; microsomes): < 3 µL/min/mg; IC50 [4]: 0.01 µM; half-life [5]: 2.3 h; bioavailability [6]: 96%
0.794 µM	< 3 µL/min/1e6 cells	12 µL/min/mg	Cc1ccc(OCC(=O)O)c(-c2ccccc2)c1	IC50 [8]: 0.708 µM
0.355 µM	< 3 µL/min/1e6 cells	6 µL/min/mg	N#Cc1ccc(OCC(=O)O)c(-c2ccccc2)c1	IC50 [8]: 0.251 µM
0.05 µM	< 3 µL/min/1e6 cells	11 µL/min/mg	O=C(O)COc1ccc(C(F)(F)F)cc1-c1ccc(Cl)cc1	logD [9]: 0.9
0.0002 µM	< 3 µL/min/1e6 cells	–	Cc1ccc(C#N)cc1-c1cc(C(F)(F)F)ccc1OCC(=O)O	microsomal CLint ([3]; microsomes): < 3 µL/min/mg; logD [9]: 0.2
0.316 µM	7 µL/min/1e6 cells	< 3 µL/min/mg	O=C(O)COc1ccc(Br)cc1-c1ccccc1	IC50 [8]: 0.158 µM
0.251 µM	–	–	O=C(O)COc1ccc([N+](=O)[O-])cc1-c1ccccc1	IC50 [8]: 0.178 µM
8.91 µM	64 µL/min/1e6 cells	< 3 µL/min/mg	Nc1ccc(OCC(=O)O)c(-c2ccccc2)c1	inhibition [20]: 17%
